{
  "source": "ChEMBL document CHEMBL4619773",
  "about": "“Chemoreactive-Inspired Discovery of Influenza A Virus Dual Inhibitor to Block Hemagglutinin-Mediated Adsorption and Membrane Fusion” (J Med Chem, 2020)",
  "key": {"[1]": {"assay": "Half life in rat at 0.35 mg/kg /kg, iv administered as single dose", "assay_type": "ADME, organism-based", "conditions": "in vivo", "summary_of_the_method": "(§1)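 Male Kunming mice (20-25 g) and male Sprague Dawley rats (180-220 g) were fasted 12 h before dosing. Oral dosing was by gavage as a suspension in 0.5% sodium carboxymethyl cellulose; iv dosing was via tail vein in PEG400. Serial plasma samples were taken to 24 h, protein-precipitated with acetonitrile plus N-CH3 internal standard, and quantified by LC-MS/MS (n=3). Bioavailability = AUCoral/AUCiv.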"}, "[2]": {"tested_on": "Influenza A virus", "assay": "Antiviral activity against Influenza A virus (A/Puerto Rico/8/1934(H1N1)) infected in MDCK cells pre-incubated for 1 hr before assay and incubated for 3 days by crystal violet staining based plaque assay", "assay_type": "functional, organism-based", "summary_of_the_method": "(§2)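 Confluent MDCK monolayers were exposed to 10-fold serial virus dilutions for 1 h at 37 °C, then washed. The overlay was DMEM with 1.5% agarose, 0.02% DEAE-dextran and 1 µg/ml TPCK-trypsin. After 3 days at 37 °C in 5% CO2, cells were fixed with 0.05% glutaraldehyde, stained with 1% crystal violet in 20% ethanol, and plaques were counted.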"}, "[3]": {"assay": "Cmax in mouse at 5 mg/kg, po administered as single dose", "assay_type": "ADME, organism-based", "set-up": "dose 5 mg/kg, route oral", "conditions": "in vivo", "summary_of_the_method": "as §1"}, "[4]": {"tested_on": "Influenza A virus", "assay": "Antiviral activity against Influenza A virus (A/Puerto Rico/8/1934(H1N1)) infected in MDCK cells assessed as decrease in viral titers at 50 ug/ml pre-treated with virus before infection and measured 24 hrs post infection by HA assay", "assay_type": "functional, organism-based", "summary_of_the_method": "(§3)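 MDCK cells were infected at high moi (≈3.0 PFU/cell). Virus-containing supernatants were serially diluted 2-fold and mixed with an equal volume of 1% chicken red blood cells. After 60 min at 4 °C, wells were scored for button sedimentation versus opaque agglutination to give titers.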"}, "[5]": {"target": "Hemagglutinin (Influenza A virus (A/Puerto Rico/8/1934(H1N1)), UniProt P03452)", "sequence (P03452 whole entry)": "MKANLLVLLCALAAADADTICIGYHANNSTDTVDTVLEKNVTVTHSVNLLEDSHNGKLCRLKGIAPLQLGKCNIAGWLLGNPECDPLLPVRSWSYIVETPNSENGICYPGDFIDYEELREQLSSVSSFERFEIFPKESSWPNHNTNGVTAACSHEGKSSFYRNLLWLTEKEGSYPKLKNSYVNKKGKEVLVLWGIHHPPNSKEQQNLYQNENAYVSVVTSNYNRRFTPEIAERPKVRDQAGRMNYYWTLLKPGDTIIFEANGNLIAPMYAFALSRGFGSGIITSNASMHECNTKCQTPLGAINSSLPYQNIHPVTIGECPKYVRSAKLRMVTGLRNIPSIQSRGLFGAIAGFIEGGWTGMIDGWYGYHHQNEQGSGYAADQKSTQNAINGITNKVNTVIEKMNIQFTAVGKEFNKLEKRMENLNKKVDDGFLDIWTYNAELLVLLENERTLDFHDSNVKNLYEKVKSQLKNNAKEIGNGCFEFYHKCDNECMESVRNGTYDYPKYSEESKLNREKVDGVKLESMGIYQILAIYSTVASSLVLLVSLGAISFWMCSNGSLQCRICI", "assay": "Binding affinity to Influenza A virus (A/California/04/2009(H1N1)) Hemagglutinin at 1.5625 to 50 uM by SPR assay", "summary_of_the_method": "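HA protein was immobilized on CM5 chips. Compound (50, […], 12.5, 6.25, 3.125, 1.5625 µM) was injected for 2 min, followed by a 10-min PBST wash and regeneration with 2 mM NaOH for 30 s. Runs were at 25 °C with 2 µl/s flow, using a blank HA-free reference channel. KD was obtained from kinetic fitting.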"}, "[6]": {"tested_on": "Influenza A virus", "assay": "Antiviral activity against Influenza A virus (A/California/04/2009(H1N1)) infected in MDCK cells incubated for 3 days by crystal violet staining based plaque assay", "assay_type": "functional, organism-based", "conditions": "72 h", "summary_of_the_method": "as §2"}, "[7]": {"assay": "AUC (0 to t) in mouse at 0.5 mg/kg, iv administered as single dose", "assay_type": "ADME, organism-based", "conditions": "in vivo", "summary_of_the_method": "as §1"}, "[8]": {"tested_on": "Influenza A virus", "assay": "Antiviral activity against Influenza A virus (A/Puerto Rico/8/1934(H1N1)) infected in human A549 cells assessed as reduction in endocytosis and nuclear import of viral RNP by measuring green fluorescence of NP protein in both cytoplasm and nucleus at 25 ug/ml during early infection stage (0 to 2 hrs post infection) by indirect immunofluorescence assay", "assay_type": "functional, organism-based", "summary_of_the_method": "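PR8 virus was pretreated with or without 25 µg/ml compound for 1 h at 37 °C before infection. After adsorption, compound- or DMSO-containing medium was added. At 2 h p.i. cells were fixed (4% PFA), permeabilized (0.5% Triton X-100) and blocked (2% BSA). They were stained with anti-NP antibody, FITC secondary antibody and DAPI, then imaged by confocal microscopy.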"}, "[9]": {"tested_on": "Influenza A virus", "assay": "Antiviral activity against Influenza A virus (A/Puerto Rico/8/1934(H1N1)) infected in MDCK cells by HA assay", "assay_type": "functional, organism-based", "summary_of_the_method": "as §3"}, "[10]": {"target": "Hemagglutinin (Influenza A virus (A/Puerto Rico/8/1934(H1N1))) (UniProt P03452)", "sequence (P03452 whole entry)": "as above", "assay": "Inhibition of Influenza A virus (A/Puerto Rico/8/1934(H1N1)) Hemagglutinin expressed in African green monkey Vero cells assessed as reduction in virus-induced syncytium formation at 50 ug/ml pre-treated with trypsin followed by compound addition for 15 mins and measured after 2 hrs at pH 5 by HA syncytium assay", "assay_type": "cell-based", "summary_of_the_method": "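Vero cells were transfected with PR8 HA plasmid (2 µg per well). At 16 h post-transfection, HA was cleaved with 5 µg/mL TPCK-trypsin for 15 min at 37 °C. Cells were pre-incubated with compound for 15 min at 37 °C, then exposed to pH 5.0 buffer containing compound for 10 min at 37 °C. After rinsing, cells were kept in 10% FBS medium for 2 h, stained, and syncytia imaged.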"}, "[11]": {"assay": "Tmax in rat at 3.5 mg/kg , po administered as single dose", "assay_type": "ADME, organism-based", "conditions": "in vivo", "summary_of_the_method": "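Male Kunming mice (20–25 g) and male SD rats (180–220 g) were fasted 12 h before dosing. Compound was suspended in 0.5% CMC-Na and given by gavage (5 mg/kg mice, 3.5 mg/kg rats), or dissolved in PEG400 and given iv via tail vein (0.5 mg/kg mice, 0.35 mg/kg rats). Plasma was sampled from 5 min to 24 h and analysed by LC-MS/MS (n=3). F = AUCoral/AUCiv.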"}, "[12]": {"assay": "AUC (0 to t) in mouse at 5 mg/kg, po administered as single dose", "assay_type": "ADME, organism-based", "conditions": "in vivo", "summary_of_the_method": "as §1"}, "[13]": {"assay": "Elimination half life in mouse at 0.5 mg/kg, iv administered as single dose", "assay_type": "ADME, organism-based", "conditions": "in vivo, read-out: beta t1/2 (converted)", "summary_of_the_method": "as §1"}, "[14]": {"assay": "Toxicity in Kunming mouse assessed as effect on LDH level at 5 to 10 mg/kg/day, po for 7 days", "assay_type": "organism-based", "conditions": "in vivo, 168 h", "summary_of_the_method": "(§4)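 Male Kunming mice (20–25 g) received compound orally at 5 or 10 mg/kg/day, suspended in 0.5% sodium carboxymethyl cellulose, once daily for 7 days; controls received vehicle. Serum was collected under isoflurane 24 h after the last dose. AST, ALT, CR, BUN, LDH, CK and CK-MB were measured with commercial kits.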"}, "[15]": {"tested_on": "Influenza A virus", "assay": "Antiviral activity against Influenza A virus (A/Puerto Rico/8/1934(H1N1)) infected in Kunming mouse assessed as decrease in lung TNFalpha level at 20 to 40 ug/day dosed intranasally starting 4 hrs after viral challenge and continued for 4 days by ELISA", "assay_type": "functional, organism-based", "summary_of_the_method": "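Four-week-old female Kunming mice received PR8 intranasally (500 PFU/mouse in 40 µL PBS) and were then dosed once daily orally or intranasally. Lungs were collected on day 4, and TNF-α and IL-6 in lung tissue were measured by ELISA.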"}, "[16]": {"assay": "Cumulative drug excretion in mouse feces at 5 mg/kg, po administered as single dose measured after 72 hrs", "assay_type": "ADME, organism-based", "conditions": "faeces, read-out: Drug excretion", "summary_of_the_method": "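Single oral (gavage, 0.5% CMC-Na) or iv (tail vein, PEG400) dosing was given to male Kunming mice or Sprague Dawley rats held in metabolic cages. Urine and feces were collected at intervals to 72 h. Feces were dried, ground and homogenized in water (1:9 w/v). Samples were precipitated with acetonitrile containing internal standard and analysed by LC-MS/MS.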"}, "[17]": {"assay": "Metabolic stability in mouse liver microsomes at 2 uM after 60 mins", "assay_type": "ADME, Microsome", "conditions": "read-out: Stability", "summary_of_the_method": "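Mouse, rat or human liver microsomes (final 0.5 mg/mL protein) were preincubated with an NADPH-regenerating system in 50 mM Tris-HCl pH 7.4 at 37 °C for 5 min. Compound was added at 2 µM final and incubated at 37 °C; NADPH-free incubations served as controls. Reactions were quenched with acetonitrile plus internal standard at 60 min. Percent remaining was measured by LC-MS/MS (n=3).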"}, "[18]": {"assay": "Toxicity in Kunming mouse assessed as effect on ALT level at 5 to 10 mg/kg/day, po for 7 days", "assay_type": "organism-based", "conditions": "in vivo, 168 h", "summary_of_the_method": "as §4"}},
  "note": "pKd: −log10 of the molar value. Active and inactive are the calls of the source. The rule behind the calls is not given here.",
  "data": [
    {"smiles": "CC(=O)c1cc(C)c(O)c(Cc2[nH]c3ccccc3c2Cc2c(O)c(C)cc(C(C)=O)c2O)c1O", "values": [
      {"measurement": "half-life", "setting": "[1]", "value": 4.8, "unit": "h"},
      {"measurement": "Activity", "setting": "[2]", "value": "Dose-dependent effect"},
      {"measurement": "Cmax", "setting": "[3]", "value": 0.016, "unit": "µg/mL"},
      {"measurement": "Activity", "setting": "[4]", "value": "Active"},
      {"measurement": "pKd", "setting": "[5]", "value": 5.16},
      {"measurement": "IC50", "setting": "[6]", "value": "< 13", "unit": "mg/L"},
      {"measurement": "AUC(0-t)", "setting": "[7]", "value": 0.269, "unit": "µg·h/mL"},
      {"measurement": "Activity", "setting": "[8]", "value": "Active"},
      {"measurement": "Activity", "setting": "[9]", "value": "Dose-dependent effect"},
      {"measurement": "inhibition", "setting": "[10]", "value": "Active"},
      {"measurement": "Tmax", "setting": "[11]", "value": 4.3, "unit": "h"},
      {"measurement": "AUC(0-t)", "setting": "[12]", "value": 0.152, "unit": "µg·h/mL"},
      {"measurement": "half-life", "setting": "[13]", "value": 3.4, "unit": "h"},
      {"measurement": "Activity", "setting": "[14]", "value": "Non-Toxic"},
      {"measurement": "Activity", "setting": "[15]", "value": "Active"},
      {"measurement": "dose excreted at 72 h", "setting": "[16]", "value": 38.4, "unit": "%"},
      {"measurement": "remaining at 1 h, 2 µM", "setting": "[17]", "value": 0.8, "unit": "%"},
      {"measurement": "Activity", "setting": "[18]", "value": "Non-Toxic"}
    ]}
  ]
}
